Laboratory results: ChEMBL document CHEMBL1132324, “Structure-activity relationships in 1,4-benzodioxan-related compounds. 6. Role of the dioxane unit on selectivity for alpha(1)-adrenoreceptor subtypes” (J Med Chem, 1999)

Key:
[1] = target: T1, 5-hydroxytryptamine receptor 1A (Homo sapiens) (UniProt P08908); assay: The binding affinity was evaluated on cloned human 5-hydroxytryptamine 1A receptor expressed in HeLa cells by using DPAT as radioligand.; type: cell-based
T1 sequence (whole entry): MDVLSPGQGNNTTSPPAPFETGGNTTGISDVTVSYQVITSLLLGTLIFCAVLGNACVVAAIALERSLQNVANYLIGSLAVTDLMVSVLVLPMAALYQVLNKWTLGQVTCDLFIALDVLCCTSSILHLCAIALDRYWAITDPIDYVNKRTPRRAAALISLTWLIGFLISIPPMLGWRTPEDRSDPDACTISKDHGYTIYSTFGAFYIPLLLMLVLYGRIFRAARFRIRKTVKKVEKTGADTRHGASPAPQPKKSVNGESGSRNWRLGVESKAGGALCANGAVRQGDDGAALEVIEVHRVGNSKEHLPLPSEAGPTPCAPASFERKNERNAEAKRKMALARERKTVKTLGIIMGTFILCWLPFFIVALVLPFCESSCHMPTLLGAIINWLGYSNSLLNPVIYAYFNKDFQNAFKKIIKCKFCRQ
Outline: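 Membranes from HeLa cells stably expressing human 5-HT1A, in 50 mM Tris-HCl pH 7.4, 2.5 mM MgCl2, 10 μM pargyline. Nonspecific binding with 10 μM 5-HT. Filtration. Ki by Cheng-Prusoff. 2–3 experiments in triplicate.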

[2] = target: T2, Alpha-1D adrenergic receptor (Rattus norvegicus) (UniProt P23944); assay: Antagonist affinity was expressed as apparent pKb at Alpha-1D adrenergic receptor on isolated rat thoracic aorta (Alpha-1D); type: functional, tissue-based
T2 sequence (whole entry): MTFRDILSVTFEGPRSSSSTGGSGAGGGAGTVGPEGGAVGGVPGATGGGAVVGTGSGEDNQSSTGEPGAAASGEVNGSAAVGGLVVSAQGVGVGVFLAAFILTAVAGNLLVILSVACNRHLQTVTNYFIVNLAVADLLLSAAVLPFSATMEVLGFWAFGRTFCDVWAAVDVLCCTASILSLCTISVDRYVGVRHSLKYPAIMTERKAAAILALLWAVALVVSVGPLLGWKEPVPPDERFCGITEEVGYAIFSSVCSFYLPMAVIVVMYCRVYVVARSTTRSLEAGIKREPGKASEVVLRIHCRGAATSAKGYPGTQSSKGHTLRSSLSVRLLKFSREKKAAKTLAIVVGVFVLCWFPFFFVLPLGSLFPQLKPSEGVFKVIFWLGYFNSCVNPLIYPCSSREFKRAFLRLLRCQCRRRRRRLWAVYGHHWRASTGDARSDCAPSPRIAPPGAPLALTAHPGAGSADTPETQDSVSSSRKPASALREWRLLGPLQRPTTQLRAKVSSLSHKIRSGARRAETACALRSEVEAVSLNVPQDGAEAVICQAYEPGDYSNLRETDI
Outline: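 Helicoidal strips of rat thoracic aorta at 1 g tension, with 0.1 μM cocaine and 1 μM propranolol. After ≥1 h equilibration, cumulative (–)-noradrenaline curves at 30-min intervals; the third served as control. Antagonist equilibrated 30 min before the fourth curve. Apparent pKb from log(DR−1) − log[B], 2–3 antagonist concentrations, each tested four times.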

[3] = target: T3, Alpha-1A adrenergic receptor (Homo sapiens) (UniProt P35348); assay: The binding affinity was evaluated on cloned human Alpha-1A adrenergic receptor expressed in chinese hamster ovary(CHO) cells by using [3H]prazosin as radioligand.; type: cell-based
T3 sequence (whole entry): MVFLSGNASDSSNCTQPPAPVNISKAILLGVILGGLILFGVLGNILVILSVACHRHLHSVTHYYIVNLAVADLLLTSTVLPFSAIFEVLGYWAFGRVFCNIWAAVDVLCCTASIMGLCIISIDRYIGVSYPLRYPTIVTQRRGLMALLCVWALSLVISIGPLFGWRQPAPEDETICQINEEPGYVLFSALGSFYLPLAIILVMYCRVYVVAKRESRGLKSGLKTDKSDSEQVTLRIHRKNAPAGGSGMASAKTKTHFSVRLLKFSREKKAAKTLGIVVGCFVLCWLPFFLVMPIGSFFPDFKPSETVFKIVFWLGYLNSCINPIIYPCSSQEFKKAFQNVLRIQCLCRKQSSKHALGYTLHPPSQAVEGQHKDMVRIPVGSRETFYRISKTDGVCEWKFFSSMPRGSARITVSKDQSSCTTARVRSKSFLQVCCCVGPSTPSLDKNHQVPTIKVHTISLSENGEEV
Outline: (§1)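 Membranes (30 μg protein) from CHO cells stably expressing each human α1 subtype, in 50 mM Tris-HCl pH 7.4. Incubated with 0.1–0.4 nM [3H]prazosin for 30 min at 25 °C, competitor 1 pM–10 μM. Nonspecific binding with 10 μM phentolamine. Ki by Cheng-Prusoff. 2–3 experiments in triplicate.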

[4] = target: T4, Alpha-1B adrenergic receptor (Homo sapiens) (UniProt P35368); assay: The binding affinity was evaluated on cloned human Alpha-1B adrenergic receptor expressed in chinese hamster ovary(CHO) cells by using [3H]prazosin as radioligand.; type: cell-based; outline: as §1
T4 sequence (whole entry): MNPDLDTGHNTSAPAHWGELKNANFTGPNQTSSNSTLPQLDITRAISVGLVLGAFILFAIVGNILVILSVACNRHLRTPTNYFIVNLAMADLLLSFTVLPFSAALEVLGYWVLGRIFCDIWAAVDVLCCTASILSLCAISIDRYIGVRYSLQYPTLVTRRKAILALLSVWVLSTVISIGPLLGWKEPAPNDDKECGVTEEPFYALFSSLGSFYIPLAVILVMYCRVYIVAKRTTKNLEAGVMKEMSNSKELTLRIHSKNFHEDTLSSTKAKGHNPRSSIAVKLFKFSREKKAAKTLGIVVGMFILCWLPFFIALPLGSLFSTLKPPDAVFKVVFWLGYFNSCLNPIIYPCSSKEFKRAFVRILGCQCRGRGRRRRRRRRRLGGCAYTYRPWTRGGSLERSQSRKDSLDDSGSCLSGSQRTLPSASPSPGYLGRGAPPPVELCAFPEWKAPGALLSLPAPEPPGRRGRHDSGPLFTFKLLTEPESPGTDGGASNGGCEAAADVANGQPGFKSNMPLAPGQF

[5] = target: 5-hydroxytryptamine receptor 2A (Rattus norvegicus) (UniProt P14842); assay: The binding affinity was evaluated on 5-hydroxytryptamine 2A receptor expressed in rat cortex by using [3H]ketanserin as radioligand.
5-hydroxytryptamine receptor 2A (Rattus norvegicus), sequence (P14842 whole entry): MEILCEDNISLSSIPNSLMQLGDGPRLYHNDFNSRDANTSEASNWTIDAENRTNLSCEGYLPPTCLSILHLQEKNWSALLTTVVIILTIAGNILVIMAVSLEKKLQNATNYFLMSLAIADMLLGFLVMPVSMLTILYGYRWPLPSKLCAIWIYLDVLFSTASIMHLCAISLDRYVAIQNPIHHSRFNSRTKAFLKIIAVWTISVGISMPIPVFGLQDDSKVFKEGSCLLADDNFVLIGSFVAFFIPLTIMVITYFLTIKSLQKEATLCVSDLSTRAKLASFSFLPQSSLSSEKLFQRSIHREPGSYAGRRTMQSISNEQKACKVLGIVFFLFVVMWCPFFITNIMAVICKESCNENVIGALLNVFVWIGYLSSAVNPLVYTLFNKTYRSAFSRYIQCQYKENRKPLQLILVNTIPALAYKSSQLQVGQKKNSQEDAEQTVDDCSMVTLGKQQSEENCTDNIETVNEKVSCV
Outline: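 Rat cerebral cortex membranes in Tris-HCl pH 7.4 with 10 μM pargyline and 0.1% ascorbic acid. Incubated 20 min at 37 °C with 0.7–1.3 nM [3H]ketanserin. Nonspecific binding with 2 μM ketanserin. Filtration and scintillation counting. Ki by Cheng-Prusoff. 2–3 experiments in triplicate.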

[6] = target: D(2) dopamine receptor (Rattus norvegicus) (UniProt P61169); assay: The binding affinity was evaluated on Dopamine receptor D2 expressed in rat striatum by using [3H]spiperone as radioligand; type: tissue-based
D(2) dopamine receptor (Rattus norvegicus), sequence (P61169 whole entry): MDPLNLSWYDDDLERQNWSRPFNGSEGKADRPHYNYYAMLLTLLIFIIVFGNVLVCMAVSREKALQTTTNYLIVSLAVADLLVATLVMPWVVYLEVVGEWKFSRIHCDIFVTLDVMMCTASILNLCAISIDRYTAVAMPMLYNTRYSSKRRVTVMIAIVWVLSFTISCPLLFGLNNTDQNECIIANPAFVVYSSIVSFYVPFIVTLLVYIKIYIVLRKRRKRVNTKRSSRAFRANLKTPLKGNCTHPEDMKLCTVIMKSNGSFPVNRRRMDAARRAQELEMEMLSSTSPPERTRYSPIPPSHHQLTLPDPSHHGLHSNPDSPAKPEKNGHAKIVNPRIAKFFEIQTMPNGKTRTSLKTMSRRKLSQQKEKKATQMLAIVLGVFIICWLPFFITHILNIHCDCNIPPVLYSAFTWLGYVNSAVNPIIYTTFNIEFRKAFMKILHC
Outline: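 Rat striatum membranes in Tris-HCl with 10 μM pargyline, 0.1% ascorbic acid, 120 mM NaCl, 5 mM KCl, 2 mM CaCl2, 1 mM MgCl2. Incubated 15 min at 37 °C with 0.2–0.6 nM [3H]spiperone. Nonspecific binding with 1 μM (+)-butaclamol. Ki by Cheng-Prusoff. 2–3 experiments in triplicate.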

Row | SMILES | pKi [1] | pKb [2] | pKi [3] | pKi [4] | pKi [5] | pKi [6]
1 | COc1cccc(OC)c1OCCNCCOc1ccccc1OCc1ccccc1 | 7.93 | 9.37 | 9.33 | 9.27 | – | –
2 | COc1cccc(OC)c1OCCNCC1Oc2ccccc2CC1c1ccccc1 (stereo in doubt; 7) | 6.84 | 7.46 | 8.49 | 6.58 | < 6 | < 6
3 | COc1cccc(OC)c1OCCNCC1C(=O)c2ccccc2OC1c1ccccc1 (stereo not drawn) | 6.73 | – | – | – | 6.2 | < 6
